Experiments:
[1] = system: MS2 coat protein; experiment: apparent Kd, MS2 coat protein; higher = weaker binding; RNA-MaP array; tryptophan 2.4 mM where present
In short: (§1)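 Binding was read on Illumina sequencing-chip clusters where stalled E. coli RNA polymerase had transcribed each design. A titration of SNAP-549-labelled MS2 coat protein began at 0.7 or 1.5 nM and doubled to 3 µM, once without ligand and once with constant ligand, in 100 mM Tris-HCl pH 7.5, 80 mM KCl, 4 mM MgCl2, BSA, DTT, yeast tRNA and Tween-20. The apparent Kd is the median of filtered per-cluster binding-curve fits, based on green signal normalised to red-channel RNA signal and control-cluster median Fmax.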

[2] = system: MS2 coat protein; experiment: apparent Kd, MS2 coat protein; higher = weaker binding; RNA-MaP array; theophylline 2 mM where present
In short: as §1

[3] = designed as: OFF switch for tryptophan, no ligand
[4] = ligand present: tryptophan, designed as: OFF switch for tryptophan
[5] = designed as: ON switch for tryptophan, no ligand
[6] = ligand present: tryptophan, designed as: ON switch for tryptophan
[7] = designed as: OFF switch for theophylline, no ligand
[8] = ligand present: theophylline, designed as: OFF switch for theophylline
[9] = designed as: ON switch for theophylline, no ligand
[10] = ligand present: theophylline, designed as: ON switch for theophylline

AAAGAUCGGAAACGAUCGGCGGCUUGGGCGCGAGGACCGGUACGGCCGCCACUCGGGAAACAUGAGGAUCACCCAUGUUGCUUCU
apparent Kd [1, 3]: 10.9 nM
apparent Kd [1, 4]: 12 nM

AACAUCACAACGGCCGCCACUGCACAUGACAACAUGAGGAUCACCCAUGUGGAUCACCCAUGUCCCAGGACCGGGUUAUGAGGAU
apparent Kd [1, 5]: 29.1 nM
apparent Kd [1, 6]: 25.9 nM

AACAUGAGGAUCACCCAUGUCCCAUGUGAACGAGGACCGGUACGGCCGCCACUCGAAUAAGGCGGCACAUGAGGAUCACCCACAU
apparent Kd [1, 5]: 168 nM
apparent Kd [1, 6]: 373 nM

AACAUGAGGAUCACCCAUGUCCCAUGUGAACGAGGACCGGUACGGCCGCCACUCGACCGAGGCGGCACAUGAGGAUCACCCGCAU
apparent Kd [1, 5]: 375 nM
apparent Kd [1, 6]: 926 nM

AACAUGAGGAUCACCCAUGUGUCCUCGAAACGAGGACCGGUACGGCCGCCACUCGAAUAAGCUGUUGACGAAAAGUCAGCAGCAA
apparent Kd [1, 3]: 257 nM
apparent Kd [1, 4]: 670 nM

AAUAAUAGGUGAUCUUGUGUCGUACCGUAACGAGGACCGGUACGGCCGCCACUCGAACAUGAGGAUCACCCAUGUAUGUAUGAUA
apparent Kd [1, 5]: 171 nM
apparent Kd [1, 6]: 128 nM

AAUACCGGAUCGGCCGCCACUGGUUGGCCCUGUGUACAUGAGGAUCACCCAUGUCCAUCCCAAACCAGGACCGGGAUCUUUGUGC
apparent Kd [1, 5]: 12 nM
apparent Kd [1, 6]: 10.2 nM

AAUUAAACAUCGGCCGCCACUUACUCAUGAGGUAACAACAUGAGGAUCACCCAUGUUUGAGGAUCAAGGACCGGGAUGUAAUAAU
apparent Kd [1, 5]: 31.3 nM
apparent Kd [1, 6]: 22.6 nM

AAUUAGAUGUCGGCCGCCACUGAUGUGUCUGUUGCGUCCAGUGUGUACAUGAGGAUCACCCAUGUCAGGACCGGGACUUUAAAUU
apparent Kd [1, 3]: 11 nM
apparent Kd [1, 4]: 34 nM

AAUUCAAGGUUCUUGAUGUAUUAUAUAUUUCGAGGACCGGUACGGCCGCCACUCGUUAAUUACAUGAGGAUCACCCAUGUUAGCU
apparent Kd [1, 3]: 17 nM
apparent Kd [1, 4]: 20.9 nM

ACACAAUACAUGAGGAUCACCCAUGUAUAACGAGGACCGGUACGGCCGCCACUCGAAUACUGUAAUCCUCGGAAUAUUAUGUGAA
apparent Kd [1, 3]: 39 nM
apparent Kd [1, 4]: 19.1 nM

ACAUGAGGAUCACCCAUGUAACGGCAUAAUCGAGGACCGGUACGGCCGCCACUCGGAAUCAGUGACAGGCAUAUUUAUUAUAAGA
apparent Kd [1, 3]: 9.88 nM
apparent Kd [1, 4]: 10 nM

ACAUGAGGAUCACCCAUGUGAAGCAGGGUACGAGGACCGGUACGGCCGCCACUCGAGGAUUAUGCCGAGUGAAUGGCAACGAUGU
apparent Kd [1, 3]: 14.4 nM
apparent Kd [1, 4]: 15.4 nM

ACAUGAGGAUCACCCAUGUGUGUAAAUCCUCGAGGACCGGUACGGCCGCCACUCGAUCGAGUGUAAGUUGAAUGUAACAUUCAAC
apparent Kd [1, 5]: 88.4 nM
apparent Kd [1, 6]: 70.5 nM

ACAUUGCGCACGGCCGCCACUGGCUAUAGAUUUAUAGCAUUAAUGAACAUGAGGAUCACCCAUGUCAGGACCGGGUGCGAACCAU
apparent Kd [1, 5]: 17.3 nM
apparent Kd [1, 6]: 19.7 nM

ACGCUGCAUAGGAAAACUAUGUAGCGAAAUCGAGGACCGGUACGGCCGCCACUCGUCCUCAACAUGAGGAUCACCCAUGUAAUAA
apparent Kd [1, 3]: 19.9 nM
apparent Kd [1, 4]: 34.7 nM

AGAGGUAUACAUGGAAACAUGUAUAUUUCACGAGGACCGGUACGGCCGCCACUCGGUACCGGAAACACAUGAGGAUCACCCAUGU
apparent Kd [1, 3]: 18.7 nM
apparent Kd [1, 4]: 16.9 nM

AGGUGCGGCACGGCCGCCACUGCGGUGGUGUGACAUGAGGAUCACCCAUGUUGUCAUGCGGCCCUUAGGACCGGGUGGCGUGCCU
apparent Kd [1, 3]: 39.7 nM
apparent Kd [1, 4]: 46 nM

AUAACAUGAGGAUCACCCAUGUAUUGGUAACGAGGACCGGUACGGCCGCCACUCGUAUUUUGGUGGUAUUAUAUAUAUAUGAUUA
apparent Kd [1, 5]: 20.8 nM
apparent Kd [1, 6]: 19.7 nM

AUACAUGAGGAUCACCCAUGUGAUGGCCGGCGAGGACCGGUACGGCCGCCACUCGUGAUCCGUCCUGAAAGCAAAGCUUCCAGCA
apparent Kd [1, 5]: 182 nM
apparent Kd [1, 6]: 239 nM

AUCAUAAUAGACUCGUUAGAUUAUAUGGAACGAGGACCGGUACGGCCGCCACUCGUGAUGUACAUGAGGAUCACCCAUGUUAGCA
apparent Kd [1, 5]: 13.5 nM
apparent Kd [1, 6]: 13.5 nM

AUUCAUGGAAACAUGACAUAGGGAUCACUCCGAGGACCGGUACGGCCGCCACUCGCGAGGAGGCACAUGAGGAUCACCCAUGUUA
apparent Kd [1, 5]: 49 nM
apparent Kd [1, 6]: 39.7 nM

AUUGUGAAGUCGGCCGCCACUGGUUAGUUUAACCUCAUGUAACAUGAGGAUCACCCAUGUAAUGACAGGACCGGGACAAUAGUAA
apparent Kd [1, 3]: 187 nM
apparent Kd [1, 4]: 151 nM

CACAGUGCGAAUUUGAAAUCGCACGAUCCUCGAGGACCGGUACGGCCGCCACUCGCGCGGGUCGUACAUGAGGAUCACCCAUGUC
apparent Kd [1, 5]: 317 nM
apparent Kd [1, 6]: 545 nM

CACAGUGCGAAUUUGAAUUCGCACGAUCCUCGAGGACCGGUACGGCCGCCACUCGCGCGGGUCGUACAUGAGGAUCACCCAUGUC
apparent Kd [1, 5]: 166 nM
apparent Kd [1, 6]: 842 nM

CACGAAAGAUCGGCCGCCACUAAUCGAUGUGUUCUUUCACAUGAGGAUCACCCAUGUUCUUGCGUUAGGACCGGGAUUGAGCGUG
apparent Kd [1, 3]: 38.7 nM
apparent Kd [1, 4]: 31.9 nM

CGAUGAUCGAGGGAUACCAGAAAUGGUAUUCCUUUAUUUCUUACAUGAGGAUCACCCAUGUUCCCUUGGCAGCUUUUGAUCAUCG
apparent Kd [2, 7]: 86.5 nM
apparent Kd [2, 8]: 149 nM

CGCAACCCUAAGGGAUUGUGGUUAUUAGAUACCAGUAUGAUGCAAUACCCUUGGCAGCUAAUACAUGAGGAUCACCCAUGUUGCG
apparent Kd [2, 8]: 59.5 nM

CUGGCAGGAUGAUCCGCUGUCAGGGCUGAUACCAGCCACGAAAGUGGCCCUUGGCAGCAGCAAACAUGAGGAUCACCCAUGUAAA
apparent Kd [2, 9]: 144 nM
apparent Kd [2, 10]: 266 nM

GACAUGAGGAUCACCCAUGUAUUGGGUGAUACCAGCCUGAAUCAUGGCCCUUGGCAGCACCGCGCUAACUUUAUGUUUGCGAACC
apparent Kd [2, 9]: 49.7 nM
apparent Kd [2, 10]: 160 nM

GAGCUGAUGUAGAGCGAAUAUUCGAGAGAUACCAGUACAGAAAUGUACCCUUGGCAGCUCAACUUUACAUGAGGAUCACCCAUGU
apparent Kd [2, 7]: 13.7 nM
apparent Kd [2, 8]: 25 nM

GCAAUACAUGAGGAUCACCCAUGUGCAGAUACCAGAGGUGUAUGCCUCCCUUGGCAGCUGCGACGCUCUGGCAUCUUGUGGGAUG
apparent Kd [2, 9]: 51.8 nM
apparent Kd [2, 10]: 48.8 nM

GGCGGACUUAUAGAUACCAGCACAUGAGGAUCACCCAUGUAUGGUCGCACCUCAGUCCUGUGCCCUUGGCAGCUAUAAUAGAUUU
apparent Kd [2, 7]: 19.7 nM
apparent Kd [2, 8]: 115 nM

GGCGGACUUAUAGAUACCAGCACAUGAGGAUCACCCAUGUUUGGUCGCACCUCAGUCCUGUGCCCUUGGCAGCUAUGAUAGAUUU
apparent Kd [2, 7]: 17.3 nM
apparent Kd [2, 8]: 95.1 nM

GGUAUUGGAACAGAUACCAGUAUCUGUUGAUCCUACAUGAGGAUCACCCAUGUUAGAAAGUACCCUUGGCAGCUGUAAUAAUGCC
apparent Kd [2, 7]: 48.1 nM
apparent Kd [2, 8]: 81.6 nM

GGUCUGAAAACCGAUCAAAGAUCGGAAGAUACCAGAGGGUGAUCCCUCCCUUGGCAGCUUCACAUGAGGAUCACCCAUGUAGACC
apparent Kd [2, 9]: 192 nM
apparent Kd [2, 10]: 151 nM

GGUGGCUGGAUCGAUACCAGCCACCACCGAUAGACCACAUGAGGAUCACCCAUGUUGGGUGGCCCUUGGCAGCGGUCCGGCUGCC
apparent Kd [2, 9]: 278 nM
apparent Kd [2, 10]: 1290 nM

GUGGAGACAUGAGAUACCAGUCUCUUUAACAUGAGGAUCACCCAUGUAAUGCUCCUCGGAGACCCUUGGCAGCUCAGUAUGAUGA
apparent Kd [2, 7]: 39.9 nM
apparent Kd [2, 8]: 157 nM

UAAUAAAUAAGUGAUACCAGCGAGAAAACAUGAGGAUCACCCAUGUUCGCCCAUGUUAAGCGCCCUUGGCAGCACAAAUAUAAAA
apparent Kd [2, 7]: 26.1 nM
apparent Kd [2, 8]: 84.9 nM

UAUACAUGAGGAUCACCCAUGUGCCAUGAUACCAGACAUGAAAAUGUCCCUUGGCAGCAUGGUGAUUGUAUAGCGGGAAACCCGA
apparent Kd [2, 9]: 160 nM
apparent Kd [2, 10]: 196 nM

UCGUGUAUAUCGGAUACCAGUGAAAUCGAUACAUGAGGAUCACCCAUGUGAGAGGAUGUACACCCUUGGCAGCUGUAUAUAUCUA
apparent Kd [2, 9]: 32.8 nM
apparent Kd [2, 10]: 14.7 nM

UCGUGUAUAUCGGAUACCAGUGAAAUCGAUACAUGAGGAUCACCCAUGUGAGUUGAUGUACACCCUUGGCAGCUGUAUAUAUCUA
apparent Kd [2, 9]: 16.2 nM
apparent Kd [2, 10]: 12.4 nM

UCUGGGUCCGCAAGGACCUGGAGUUGCGAUACCAGCACGGUAACGUGCCCUUGGCAGCGCACAUGAGGAUCACCCAUGUGGUGUU
apparent Kd [2, 7]: 261 nM
apparent Kd [2, 8]: 436 nM

UCUUACUUGGUAGAUACCAGCGUGUUAUCUUUCUUUUGACAUGAGGAUCACCCAUGUAUAUGCCCUUGGCAGCUGCGUAGUGUGU
apparent Kd [2, 9]: 33.7 nM
apparent Kd [2, 10]: 32.5 nM

UGACAUUGCUCAGAUACCAGACAUGAGGAUCACCCAUGUACCAAGAAAGUACAAUAAAAUGUCCCUUGGCAGCUGAGCAAUGUCU
apparent Kd [2, 7]: 66.8 nM
apparent Kd [2, 8]: 487 nM

UGACGAUACCUGGAUACCAGCGACAUGAGGAUCACCCAUGUAUGAGGAUCAGCCAUGUUAUGCCCUUGGCAGCCACGAAGGUCUU
apparent Kd [2, 7]: 33 nM
apparent Kd [2, 8]: 224 nM

UGGUACAUGAGGAUCACCCAUGUUCCAGAUACCAGUGUCCCGCUGCACCCUUGGCAGCUGGUGGCACAUGAGGAUCACCCAUGUG
apparent Kd [2, 7]: 15 nM
apparent Kd [2, 8]: 17.1 nM

UGUAACAUGAGGAUCACCCAUGUGAGUGAUACCAGAUUAGUAGUAGUCCCUUGGCAGCACAUUGGGCGAGUGUAUAGUCUAUGCG
apparent Kd [2, 9]: 171 nM
apparent Kd [2, 10]: 118 nM

UGUACAUGAGGAUCACCCAUGUUACGCGAUACCAGACAUGAGAGUGUCCCUUGGCAGCGUGGAGCUGAUACGGCGGGAAGCCGGA
apparent Kd [2, 9]: 43.7 nM
apparent Kd [2, 10]: 39.5 nM

UUCUACAUGAGGAUCACCCAUGUAAACGAUACCAGACGAGUAUUAGUCCCUUGGCAGCGUAGAGUGUCGUUUAUAGUAGGAUACC
apparent Kd [2, 9]: 22.7 nM

UUGGUACGACAGCUCAUAUAAGCAUGUGAUACCAGACUGGAAACAGUCCCUUGGCAGCACUUUACAUGAGGAUCACCCAUGUCGG
apparent Kd [2, 7]: 221 nM
apparent Kd [2, 8]: 191 nM

UUUGAUAGGACAGAUACCAGCGUGUUAUAGAACAUGAGGAUCACCCAUGUAGUGAUCAAGCGCCCUUGGCAGCUGGUUUGUUAGG
apparent Kd [2, 9]: 229 nM
apparent Kd [2, 10]: 395 nM
